Active and inactive are the calls of the source. The calls are words filed in the database; no cut-off is given here.
What was measured:
3T3-L1 [1] = assay: Anti-adipogenic activity in mouse 3T3-L1 preadipocytes assessed as inhibition of lipid accumulation incubated for 6 days by Nile Red staining based fluorescence microscopic analysis; type: functional, cell-based; conditions: time 6.0 day
[2] = Cytotoxicity against mouse 3T3-L1 cells assessed as cell viability at 5 uM incubated for 48 hrs by CCK-8 assay relative to control; type: toxicity, cell-based; conditions: read-out: Activity
Outline: (§1)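 3T3-L1 preadipocytes seeded at 1 × 10^3 cells/well and left 12 h, then exposed to alkaloids for 48 h. Viability by CCK-8, absorbance at 450 nm, relative to control. Lovastatin 5 μM included. Mean ± SD, n = 3.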

[3] = Cytotoxicity against mouse 3T3-L1 cells assessed as cell viability at 10 uM incubated for 48 hrs by CCK-8 assay relative to control; type: toxicity, cell-based; conditions: read-out: Activity; outline: as §1
[4] = Cytotoxicity against mouse 3T3-L1 cells assessed as cell viability at 15 uM incubated for 48 hrs by CCK-8 assay relative to control; type: toxicity, cell-based; conditions: read-out: Activity; outline: as §1
[5] = Cytotoxicity against mouse 3T3-L1 cells assessed as cell viability at 20 uM incubated for 48 hrs by CCK-8 assay relative to control; type: toxicity, cell-based; conditions: read-out: Activity; outline: as §1
[6] = Cytotoxicity against mouse 3T3-L1 cells assessed as cell viability at 25 uM incubated for 48 hrs by CCK-8 assay relative to control; type: toxicity, cell-based; conditions: read-out: Activity; outline: as §1
[7] = Cytotoxicity against mouse 3T3-L1 cells transfected with Lenti-PPARgamma-Luc reporter assessed as cell viability at 0.1 uM incubated for 48 hrs by CCK-8 assay relative to control; type: toxicity, cell-based; conditions: read-out: Activity
Outline: (§2)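 3T3-L1-Lenti-PPARγ-Luc reporter cells (lentivirus-transduced) exposed to alkaloids at a range of concentrations. Viability by CCK-8, absorbance at 450 nm, relative to control, used to set maximum noncytotoxic concentrations. Triplicate.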

[8] = Cytotoxicity against mouse 3T3-L1 cells transfected with Lenti-PPARgamma-Luc reporter assessed as cell viability at 1 uM incubated for 48 hrs by CCK-8 assay relative to control; type: toxicity, cell-based; conditions: read-out: Activity; outline: as §2
[9] = Cytotoxicity against mouse 3T3-L1 cells transfected with Lenti-PPARgamma-Luc reporter assessed as cell viability at 2.5 uM incubated for 48 hrs by CCK-8 assay relative to control; type: toxicity, cell-based; conditions: read-out: Activity; outline: as §2
[10] = Cytotoxicity against mouse 3T3-L1 cells transfected with Lenti-PPARgamma-Luc reporter assessed as cell viability at 5 uM incubated for 48 hrs by CCK-8 assay relative to control; type: toxicity, cell-based; conditions: read-out: Activity; outline: as §2
[11] = Cytotoxicity against mouse 3T3-L1 cells transfected with Lenti-PPARgamma-Luc reporter assessed as cell viability at 7.5 uM incubated for 48 hrs by CCK-8 assay relative to control; type: toxicity, cell-based; conditions: read-out: Activity; outline: as §2
[12] = Cytotoxicity against mouse 3T3-L1 cells transfected with Lenti-PPARgamma-Luc reporter assessed as cell viability at 10 uM incubated for 48 hrs by CCK-8 assay relative to control; type: toxicity, cell-based; conditions: read-out: Activity; outline: as §2
[13] = Cytotoxicity against mouse 3T3-L1 cells transfected with Lenti-PPARgamma-Luc reporter assessed as cell viability at 15 uM incubated for 48 hrs by CCK-8 assay relative to control; type: toxicity, cell-based; conditions: read-out: Activity; outline: as §2
[14] = Cytotoxicity against mouse 3T3-L1 cells transfected with Lenti-PPARgamma-Luc reporter assessed as cell viability at 20 uM incubated for 48 hrs by CCK-8 assay relative to control; type: toxicity, cell-based; conditions: read-out: Activity; outline: as §2
3T3-L1 [15] = assay: Anti-adipogenic activity in mouse 3T3-L1 cells transfected with Lenti-PPARgamma-Luc reporter assessed as inhibition of PPARgamma expression by luminescence based microplate reader analysis; type: functional, cell-based
3T3-L1 [16] = assay: Inhibition of adipogenesis in mouse 3T3-L1 cells assessed as downregulation of PPARgamma relative protein level […] by Western blot analysis; type: functional, cell-based
Outline: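 Differentiated 3T3-L1 adipocytes treated with alkaloids at several doses. Lysed in RIPA with PMSF on ice for 30 min. Proteins transferred to PVDF and blocked with 5% skim milk for 2 h at 25 °C. Primary antibody 2 h, HRP secondary 1 h. PPARγ protein level expressed relative to control. n = 3.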

[17] = Cytotoxicity against mouse 3T3-L1 cells transfected with Lenti-PPARgamma-Luc reporter assessed as cell viability at 25 uM incubated for 48 hrs by CCK-8 assay relative to control; type: toxicity, cell-based; conditions: read-out: Activity; outline: as §2
[18] = Cytotoxicity against mouse 3T3-L1 cells transfected with Lenti-PPARgamma-Luc reporter assessed as cell viability at 30 uM incubated for 48 hrs by CCK-8 assay relative to control; type: toxicity, cell-based; conditions: read-out: Activity; outline: as §2
[19] = Cytotoxicity against mouse 3T3-L1 cells assessed as cell viability at 2.5 uM incubated for 48 hrs by CCK-8 assay relative to control; type: toxicity, cell-based; conditions: read-out: Activity; outline: as §1
[20] = Cytotoxicity against mouse 3T3-L1 cells assessed as cell viability at 1 uM incubated for 48 hrs by CCK-8 assay relative to control; type: toxicity, cell-based; conditions: read-out: Activity; outline: as §1
[21] = Cytotoxicity against mouse 3T3-L1 cells assessed as cell viability at 3 uM incubated for 48 hrs by CCK-8 assay relative to control; type: toxicity, cell-based; conditions: read-out: Activity; outline: as §1
[22] = Cytotoxicity against mouse 3T3-L1 cells assessed as cell viability at 7.5 uM incubated for 48 hrs by CCK-8 assay relative to control; type: toxicity, cell-based; conditions: read-out: Activity; outline: as §1
[23] = Cytotoxicity against mouse 3T3-L1 cells transfected with Lenti-PPARgamma-Luc reporter assessed as cell viability at 2 uM incubated for 48 hrs by CCK-8 assay relative to control; type: toxicity, cell-based; conditions: read-out: Activity; outline: as §2
[24] = Cytotoxicity against mouse 3T3-L1 cells transfected with Lenti-PPARgamma-Luc reporter assessed as cell viability at 3 uM incubated for 48 hrs by CCK-8 assay relative to control; type: toxicity, cell-based; conditions: read-out: Activity; outline: as §2
[25] = Cytotoxicity against mouse 3T3-L1 cells transfected with Lenti-PPARgamma-Luc reporter assessed as cell viability at 4 uM incubated for 48 hrs by CCK-8 assay relative to control; type: toxicity, cell-based; conditions: read-out: Activity; outline: as §2

Structure (SMILES)	Activity (3T3-L1 [1])	viability at 48 h, 5 µM [2]	viability at 48 h, 10 µM [3]	viability at 48 h, 15 µM [4]	viability at 48 h, 20 µM [5]	viability at 48 h, 25 µM [6]	viability at 48 h, 0.1 µM [7]	viability at 48 h, 1 µM [8]	viability at 48 h, 2.5 µM [9]	viability at 48 h, 5 µM [10]	viability at 48 h, 7.5 µM [11]	viability at 48 h, 10 µM [12]	viability at 48 h, 15 µM [13]	viability at 48 h, 20 µM [14]	Activity (3T3-L1 [15])	inhibition (3T3-L1 [16])	IC50 (3T3-L1 [15])	further results
COc1ccc(C[C@@H]2c3cc(Oc4cc(/C=C5\CN(C)CCc6cc(OC)c(OC)cc65)ccc4O)c(OC)cc3CCN2C)cc1	Dose-Dependent Effect	> 80%	> 80%	> 80%	< 80%	< 80%	> 80%	> 80%	> 80%	> 80%	> 80%	> 80%	> 80%	< 80%	Dose-Dependent Effect	Active	–	–
COc1cc2c(cc1OC)[C@@H](Cc1ccc(O)c(Oc3cc4c(cc3OC)CCN(C)[C@@H]4Cc3ccc(O)cc3)c1)N(C)CC2	Dose-Dependent Effect	> 80%	> 80%	> 80%	> 80%	< 80%	> 80%	> 80%	–	> 80%	–	> 80%	> 80%	< 80%	Dose-Dependent Effect	Active	–	viability at 48 h, 25 µM [17]: < 80%; viability at 48 h, 30 µM [18]: < 80%
C=C(c1ccc(OC)cc1)[C@@H]1c2cc(Oc3cc(C[C@H]4c5cc(OC)c(OC)cc5CCN4C)ccc3O)c(OC)cc2CCN1C	Dose-Dependent Effect	> 80%	> 80%	> 80%	< 80%	< 80%	> 80%	> 80%	> 80%	> 80%	> 80%	> 80%	> 80%	< 80%	Dose-Dependent Effect	Active	–	–
COc1ccc(C[C@@H]2c3cc(Oc4cc(C[C@@H]5c6cc(OC)c(OC)cc6CCN5C)ccc4O)c(OC)cc3CCN2C)cc1 [NEFERINE]	Dose-Dependent Effect	> 80%	> 80%	< 80%	< 80%	–	> 80%	> 80%	> 80%	> 80%	> 80%	> 80%	< 80%	< 80%	Dose-Dependent Effect	Active	6.1 µM	viability at 48 h, 2.5 µM [19]: > 80%
C=C(c1ccc(O)c(Oc2cc3c(cc2OC)CCN(C)[C@@H]3Cc2ccc(OC)cc2)c1)[C@H]1c2cc(OC)c(OC)cc2CCN1C	Dose-Dependent Effect	> 80%	< 80%	–	–	–	> 80%	> 80%	–	> 80%	< 80%	< 80%	–	–	Dose-Dependent Effect	Active	4.6 µM	viability at 48 h, 1 µM [20]: > 80%; viability at 48 h, 3 µM [21]: > 80%; viability at 48 h, 7.5 µM [22]: < 80%; viability at 48 h, 2 µM [23]: > 80%; viability at 48 h, 3 µM [24]: > 80%; viability at 48 h, 4 µM [25]: > 80%
C=C(c1ccc(O)c(Oc2cc3c(cc2OC)CCN(C)[C@@H]3Cc2ccc(OC)cc2)c1)[C@H]1c2cc(O)c(OC)cc2CCN1C	Dose-Dependent Effect	> 80%	< 80%	–	–	–	> 80%	> 80%	–	> 80%	< 80%	< 80%	–	–	Dose-Dependent Effect	Active	4.5 µM	viability at 48 h, 1 µM [20]: > 80%; viability at 48 h, 3 µM [21]: > 80%; viability at 48 h, 7.5 µM [22]: < 80%; viability at 48 h, 2 µM [23]: > 80%; viability at 48 h, 3 µM [24]: > 80%; viability at 48 h, 4 µM [25]: > 80%
COc1ccc(C[C@@H]2c3cc(Oc4cc(C[C@@H]5c6cc(O)c(OC)cc6CCN5C)ccc4O)c(OC)cc3CCN2C)cc1 [ISOLIENSININE]	Dose-Dependent Effect	> 80%	> 80%	< 80%	< 80%	–	> 80%	> 80%	> 80%	> 80%	> 80%	> 80%	< 80%	< 80%	Dose-Dependent Effect	Active	–	viability at 48 h, 2.5 µM [19]: > 80%
CC[C@H](C)C(=O)O[C@H]1C[C@@H](C)C=C2C=C[C@H](C)[C@H](CC[C@@H]3C[C@@H](O)CC(=O)O3)[C@H]21 [LOVASTATIN]	–	> 80%	–	–	–	–	–	–	–	–	–	–	–	–	–	–	–	–
C=C(c1ccc(O)c(Oc2cc3c(cc2OC)CCN(C)[C@@H]3Cc2ccc(OC)cc2)c1)[C@@H]1c2cc(OC)c(OC)cc2CCN1C	Dose-Dependent Effect	> 80%	> 80%	> 80%	< 80%	< 80%	> 80%	> 80%	> 80%	> 80%	> 80%	> 80%	> 80%	< 80%	Dose-Dependent Effect	Active	10.7 µM	–
COc1ccc(C[C@@H]2c3cc(Oc4cc(C[C@H]5c6cc(OC)c(OC)cc6CCN5C)ccc4O)c(OC)cc3CCN2C)cc1	Dose-Dependent Effect	> 80%	< 80%	> 80%	–	–	> 80%	> 80%	–	> 80%	< 80%	< 80%	–	–	Dose-Dependent Effect	Active	4.5 µM	viability at 48 h, 1 µM [20]: > 80%; viability at 48 h, 3 µM [21]: > 80%; viability at 48 h, 7.5 µM [22]: < 80%; viability at 48 h, 2 µM [23]: > 80%; viability at 48 h, 3 µM [24]: > 80%; viability at 48 h, 4 µM [25]: > 80%
C=C(c1ccc(O)c(Oc2cc3c(cc2OC)CCN(C)[C@@H]3Cc2ccc(OC)cc2)c1)[C@@H]1c2cc(O)c(OC)cc2CCN1C	Dose-Dependent Effect	> 80%	> 80%	< 80%	< 80%	–	> 80%	> 80%	> 80%	> 80%	> 80%	> 80%	< 80%	< 80%	Dose-Dependent Effect	Active	8.8 µM	viability at 48 h, 2.5 µM [19]: > 80%

— ChEMBL document CHEMBL5385940 (J Nat Prod, 2024)
